PglD DTNB = blocks C. jejuni PglD acetyltransferase activity; purified PglD enzyme, DTNB colorimetric CoA detection; inhibition, % at 12.5 µM; 360,000 compounds, 0.098% hits; in the data active = inhibition above about 16%, passing the limit was not always enough; inconclusive = no clear call, values can overlap the other calls
RAD52 anneal inh = inhibitors of human RAD52 DNA annealing | AID 651710 | recombinant RAD52 DNA annealing, FRET fluorescence | P43351 | inhibition, % at 18.7 µM | 360,000 compounds, 0.46% hits;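 active = every replicate showing at least 50% inhibition; inconclusive = mean inhibition at least 50% but not in every replicate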
Cneo AK release = Cryptococcus neoformans lysis via adenylate kinase release. AID 651654. lysis activity, % at 15 µM. C. neoformans lysis, adenylate kinase release luminescence, 4 h; normalised: neutral wells 0, clomiphene wells 100. 360,000 compounds, 0.2% hits;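 active = mean lysis activity across replicates of at least 80%, whatever share of replicates individually reach that level; inactive = mean lysis activity below 80%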
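Material: C. neoformans cells; Schedule: 4 h static compound exposure, 37 °C, read 1 h post-reagent; Measured by: adenylate kinase release luminescence; Read-out: signal increase indicating cell lysis; Controls: Clomiphene as positive lysis control.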
RAD54 branch = inhibitors of human RAD54 branch migration. Q92698. RAD54 Holliday junction branch migration, FAM/BHQ fluorescence. inhibition, % at 10.4 µM. 360,000 compounds, 0.14% hits. AID 602329;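 active = mean normalized replicate activity at least 40 and at least half of replicates scoring 40 or more; inconclusive = only one of the two criteria met; inactive = mean below 40 and under half of replicates reaching 40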;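 note: 0% = median of neutral control wells and 100% = median of positive control wells; inhibitors cause a drop in the FAM fluorescence signal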
Target sequence (Q92698 whole entry, looked up): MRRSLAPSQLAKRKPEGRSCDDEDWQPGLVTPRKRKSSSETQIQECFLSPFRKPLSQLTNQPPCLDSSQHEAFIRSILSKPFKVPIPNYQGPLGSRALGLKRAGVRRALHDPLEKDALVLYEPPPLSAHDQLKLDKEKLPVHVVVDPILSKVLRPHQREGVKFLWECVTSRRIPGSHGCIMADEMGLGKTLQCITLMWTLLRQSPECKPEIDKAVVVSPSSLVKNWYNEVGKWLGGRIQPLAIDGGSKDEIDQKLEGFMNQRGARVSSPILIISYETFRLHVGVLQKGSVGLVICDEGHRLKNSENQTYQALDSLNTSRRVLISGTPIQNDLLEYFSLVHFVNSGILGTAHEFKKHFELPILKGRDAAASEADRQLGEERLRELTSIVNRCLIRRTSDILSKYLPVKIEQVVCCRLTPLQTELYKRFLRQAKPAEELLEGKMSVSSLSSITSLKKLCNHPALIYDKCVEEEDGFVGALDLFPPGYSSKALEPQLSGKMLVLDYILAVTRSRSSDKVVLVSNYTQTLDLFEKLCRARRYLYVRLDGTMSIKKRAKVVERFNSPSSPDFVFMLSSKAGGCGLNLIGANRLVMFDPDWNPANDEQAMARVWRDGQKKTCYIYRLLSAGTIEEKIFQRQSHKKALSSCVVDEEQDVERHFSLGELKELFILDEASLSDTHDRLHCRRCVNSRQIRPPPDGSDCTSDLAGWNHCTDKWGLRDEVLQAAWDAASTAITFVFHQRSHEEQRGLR
Ecoli rRNA inh = inhibits bacterial ribosomal RNA function over humanized ribosomes. E. coli WT GFP vs humanized-ribosome RFP mutants, fluorescence, 24 h; active compounds read low; DMSO median 0, no signal -100. GFP signal change (wild-type ribosome), % (concentration not given with the values). 350,000 compounds, 1.6% hits. AID 720706;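 active = significant combined selectivity score with lowered wild-type GFP, culture density cut under 30%, mutant RFP and density less affected; inactive = any of these conditions unmet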
AID977621 = wild-type E. coli growth inhibition versus H69 humanized strain – H69 mutant RFP, wild-type GFP, cherry-pick, dose response; shares compounds with Ecoli rRNA inh; fluorescence, 24 h; activity change, negative = inhibition at 50 µM; 1,900 tested, under 10 active; AID 977621;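 active = Wild-type ribosome reporter drop at least double the humanized mutant ribosome reporter drop, growth loss under a set limit; inconclusive = no clear call, values can overlap the other calls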;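 note: wild-type GFP and H69 mutant RFP strains grown together 50/50 in each well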
AID977628 = E. coli growth inhibition, wild-type GFP versus h24 humanized RFP strain, dose response, h24 mutant RFP vs wild-type GFP, cherry-pick; shares compounds with Ecoli rRNA inh; E. coli WT GFP strain growth, fluorescence, 24 h; activity change, negative = inhibition at 50 µM; 1,900 tested, under 10 active;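 active = compound lowering the normal-ribosome reporter at least twice as much as the humanized-ribosome reporter, growth loss under a set limit; inconclusive = no clear call, values can overlap the other calls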;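 note: wild-type GFP and h24 humanized RFP strains co-cultured 1 to 1 per well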
Starred values were filed as active, the others as inactive; ? = inconclusive; nt = not tested or not shown. In the library only some 1.9% were active in any assay of this set; here they are far more common.

SMILES	PglD DTNB	RAD52 anneal inh	Cneo AK release	RAD54 branch	Ecoli rRNA inh	AID977621	AID977628
N#C/C(=C\c1c[nH]c2ccccc12)C(N)=O	nt	-25.3	nt	nt	0.0	nt	nt
CCOc1ccccc1NC(=O)c1cc(SC)ccc1Cl	8.5	1.1	-1.3	11.0	-29.6*	-13.4	-7.47
C[C@@H]1CN([C@H](C)CO)C(=O)c2cc(-c3cccnc3)cnc2O[C@@H]1CN(C)C(=O)NC1CCCC1	3.0	24.4	-1.6	3.8	6.3	nt	nt
CCC(C)C(=O)Nc1nc2ccc(OC)cc2s1 (stereo not given)	1.9	-10.0	-2.2	-3.3	-21.5*	-21.4	nt
C[C@H]1CN([C@@H](C)CO)C(=O)c2cc(NC(=O)c3ccncc3)ccc2O[C@@H]1CN(C)Cc1ccccc1	-0.9	10.8	39.6	0.5	2.4	nt	nt
O=C(C[C@@H]1CC[C@H]2[C@@H](COC[C@H](O)CN2Cc2nccs2)O1)NCc1ccccc1Cl	-0.3	0.9	1.5	10.2	-0.1	nt	nt
COc1ccc(S(=O)(=O)Nc2ccc3c(c2)C(=O)N([C@@H](C)CO)C[C@H](C)[C@H](CN(C)C(=O)Nc2cccc4ccccc24)OCCCC[C@H](C)O3)cc1	0.0	nt	0.6	4.9	-1.8	nt	nt
C[C@H](CO)N1C[C@H](C)[C@@H](CN(C)Cc2ccc(Oc3ccccc3)cc2)Oc2c(NC(=O)Nc3ccc(C(F)(F)F)cc3)cccc2C1=O	5.4	-13.1	-1.5	-2.4	-3.9	nt	nt
O=C(CN1CC[n+]2c(-c3cccs3)csc21)c1ccc(-c2ccccc2)cc1	nt	27.4	nt	nt	-41.0*	0.078	-2.24
Cc1ccc2nc(SCC(=O)Nc3c(F)cccc3F)[nH]c2c1	-8.6	-20.6	-2.3	-0.1	-22.2*	nt	?
CCCCN(C)C(=S)Nc1ccc2nc(N3CCN(CC)CC3)cc(C)c2c1	nt	47.6	nt	nt	4.1	nt	nt
O=[N+]([O-])c1ccc(O)c(CSc2nnnn2-c2ccccc2)c1	-4.2	-3.1	1.9	-1.9	-26.2*	-27.7	-12.6
COc1cc2c(cc1OC)C1(C)N(CC2)C(C(C)=O)=NN1c1ccc(Cl)cc1 (stereo not given)	-1.7	-1.7	-1.3	-2.6	-17.1*	-3.4	nt
O=[N+]([O-])c1ccc2c(c1)S(=O)c1ccccc1-2 (stereo not given)	-0.7	-13.2	-0.3	3.0	-22.8*	-24.9	-14.4
C#CCOc1nc(Nc2cccc([N+](=O)[O-])c2)nc(OCC#C)n1	5.9	-8.6	2.7	4.6	-17.6*	-10.7	-2.5
COc1ccc(S(=O)(=O)N(C)C[C@@H]2OCCCC[C@H](C)Oc3ccc(NS(C)(=O)=O)cc3C(=O)N([C@H](C)CO)C[C@H]2C)cc1	-3.1	-4.7	-4.0	-1.1	0.2	nt	nt
CCOc1ccc2c(c1)-c1c(ssc1=S)C(C)(C)N2C(=O)CSC1=NCCS1	1.7	nt	-11.6	-4.8	nt	nt	nt
COc1ccc(NC(=O)CCC(=O)c2cccs2)cc1S(=O)(=O)Nc1ccc(Cl)cc1	nt	-12.2	nt	nt	-19.4*	-14.8	nt
CNC[C@H]1Oc2cc(Br)ccc2S(=O)(=O)N([C@@H](C)CO)C[C@H]1C	7.4	-10.6	-1.1	-3.7	3.7	nt	nt
Cc1cc(C(=O)OCC(=O)Nc2cccc(S(N)(=O)=O)c2)c2ccccc2n1	4.2	-22.2	-1.2	4.2	-20.2*	-6.54	nt
C[C@@H]1CN([C@@H](C)CO)C(=O)c2cc(NC(=O)CCC(F)(F)F)ccc2O[C@@H](C)CCCCO[C@@H]1CN(C)C	nt	nt	nt	nt	2.1	nt	nt
C[C@@H]1CCCCO[C@@H](CN(C)C(=O)Nc2ccccc2)[C@H](C)CN([C@@H](C)CO)C(=O)c2cc(NC(=O)c3ccncc3)ccc2O1	-4.8	-1.9	-0.6	4.1	3.1	nt	nt
CCOC(=O)C(C)(C)n1nnc(-c2ccc([N+](=O)[O-])cc2)n1	nt	-7.3	nt	nt	-23.1*	-7.45	?
C=CCN(c1ccccc1)S(=O)(=O)c1cccc2cccnc12	nt	-30.4	nt	nt	-24.2*	2.26	nt
C[C@@H]1CN([C@@H](C)CO)C(=O)c2cc(NC(=O)C3CCCCC3)ccc2O[C@H]1CN(C)Cc1ccncc1	0.9	2.8	4.6	5.6	-0.3	nt	nt
SMILES	PglD DTNB	RAD52 anneal inh	Cneo AK release	RAD54 branch	Ecoli rRNA inh	AID977621	AID977628
O=C(Nc1ccc(Cl)c(Cl)c1)N[C@H]1CC[C@@H](CCn2cc(C3CCCCC3)nn2)O[C@@H]1CO	-3.0	12.0	-3.3	1.1	-44.5*	nt	?
COc1cccc(NC(=O)COC(=O)Cc2ccccc2[N+](=O)[O-])c1	4.1	-23.8	-2.2	-10.4	-17.1*	nt	?
COc1cccc(S(=O)(=O)N2CCCCN3[C@H](CO)[C@@H](c4ccc(C#CC(C)C)cc4)[C@@H]3C2)c1	1.1	-12.1	-1.8	10.8	6.8	?	nt
COc1cccc(NC(=O)c2ccc(NCCCN3CC(C)CC(C)C3)c([N+](=O)[O-])c2)c1 (stereo not given)	nt	22.4	nt	nt	-46.0*	?	-5.13
CCCCNC(=O)C[C@@H]1C[C@@]2(C(=O)OC)CCCCC=C2N(Cc2ccccc2)C1=O	nt	-18.3	nt	nt	-21.5*	-5.45	nt
CCc1nc2ccccc2c(C(=O)OCC(=O)NC(=O)c2cccn2C)c1C	2.3	-16.4	0.0	-5.7	-24.5*	?	-4.09
COc1ccc(NC(=S)NCc2cccnc2)cc1	nt	4.1	nt	nt	-3.8	nt	nt
Cc1ccc(C(=O)Cn2nnc(-c3cccs3)n2)cc1	nt	-17.3	nt	nt	7.7	nt	nt
COc1ccc(S(=O)(=O)Nc2ccc3c(c2)C(=O)N([C@H](C)CO)C[C@H](C)[C@H](CN(C)CC2CC2)OCCCC[C@@H](C)O3)cc1	-1.3	1.0	1.3	-11.1	0.6	nt	nt
Cc1ccc(S(=O)(=O)Nc2ccccc2CNc2cccc(C)n2)cc1	-5.0	-7.7	1.5	3.4	-16.5*	-15.4	?
O=C(Nc1cccnc1)c1ccc([N+](=O)[O-])o1	7.7	-16.1	-5.5	-14.6	-19.1*	nt	?
COCC(=O)N1CC2(CN(Cc3ccccc3)C2)c2c([nH]c3cc(OC)ccc23)[C@@H]1CO	nt	4.9	nt	nt	-1.7	nt	nt
O=C(c1cnccn1)N1CC(=O)N2[C@H](C1)[C@H](c1ccc(C#CCC3CCCC3)cc1)[C@@H]2CO	nt	2.0	nt	nt	-0.2	nt	nt
CCOC(=O)c1cc(-c2ccc(OC)cc2)n[nH]1	nt	-9.6	nt	nt	-25.5*	-24.4	-13
CCCC(=O)Nc1ccc2c(c1)C(=O)N(C)C[C@H](OC)[C@H](C)CN(Cc1nccs1)[C@H](C)CO2	7.7	12.8	-3.0	-10.1	0.5	nt	nt
